What was measured:
Conditions in all cases: stereoisomer not certain
[1] = target: T1, UniProt Q8VF52
T1 sequence (whole entry): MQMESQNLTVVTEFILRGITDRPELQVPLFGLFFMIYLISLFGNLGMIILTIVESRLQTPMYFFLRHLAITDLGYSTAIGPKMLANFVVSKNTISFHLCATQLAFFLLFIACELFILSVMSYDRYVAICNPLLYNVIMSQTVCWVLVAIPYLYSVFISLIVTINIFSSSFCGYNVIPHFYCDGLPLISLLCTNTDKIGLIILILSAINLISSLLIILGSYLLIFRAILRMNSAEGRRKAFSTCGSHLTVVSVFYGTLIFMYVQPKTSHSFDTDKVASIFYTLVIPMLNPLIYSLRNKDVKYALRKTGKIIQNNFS
How it was run: (§1)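 Each entry records the cell line, G-protein, co-transfected protein and tags used. Methods varied with the source, often transient luciferase assays in mammalian cell lines. A receptor–molecule pair is called responsive (active) if the original authors judged its signal statistically different from baseline and non-responsive (inactive) otherwise.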

[2] = target: T2, UniProt Q8VFG6
T2 sequence (whole entry): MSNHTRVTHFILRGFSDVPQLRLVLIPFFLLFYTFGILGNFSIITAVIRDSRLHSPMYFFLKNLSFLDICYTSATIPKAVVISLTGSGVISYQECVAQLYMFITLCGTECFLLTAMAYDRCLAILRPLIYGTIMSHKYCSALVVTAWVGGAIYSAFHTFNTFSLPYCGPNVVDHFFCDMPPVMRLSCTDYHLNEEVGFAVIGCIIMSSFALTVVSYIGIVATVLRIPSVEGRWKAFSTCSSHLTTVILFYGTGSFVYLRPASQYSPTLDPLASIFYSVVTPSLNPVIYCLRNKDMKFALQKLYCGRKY
How it was run: as §1

[3] = target: T3, UniProt Q8VFM8
T3 sequence (whole entry): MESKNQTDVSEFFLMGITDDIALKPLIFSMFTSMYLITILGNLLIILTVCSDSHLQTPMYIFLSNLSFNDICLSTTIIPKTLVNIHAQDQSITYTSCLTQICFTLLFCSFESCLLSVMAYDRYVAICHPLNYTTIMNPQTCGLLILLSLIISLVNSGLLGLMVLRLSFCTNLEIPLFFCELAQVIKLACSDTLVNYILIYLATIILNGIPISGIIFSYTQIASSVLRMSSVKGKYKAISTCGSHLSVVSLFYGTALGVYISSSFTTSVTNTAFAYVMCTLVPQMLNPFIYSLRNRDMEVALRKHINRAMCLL
How it was run: as §1

[4] = target: T4, UniProt Q8VFP5
T4 sequence (whole entry): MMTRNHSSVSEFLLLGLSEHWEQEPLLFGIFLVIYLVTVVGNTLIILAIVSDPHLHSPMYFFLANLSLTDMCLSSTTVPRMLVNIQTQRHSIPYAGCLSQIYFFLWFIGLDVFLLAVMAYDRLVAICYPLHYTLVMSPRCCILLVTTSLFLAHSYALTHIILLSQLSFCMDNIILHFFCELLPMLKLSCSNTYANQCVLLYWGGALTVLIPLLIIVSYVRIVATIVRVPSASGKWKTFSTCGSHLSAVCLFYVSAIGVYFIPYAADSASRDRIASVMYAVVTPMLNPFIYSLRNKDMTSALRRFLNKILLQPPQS
How it was run: as §1

[5] = target: T5, UniProt Q8VFZ6
T5 sequence (whole entry): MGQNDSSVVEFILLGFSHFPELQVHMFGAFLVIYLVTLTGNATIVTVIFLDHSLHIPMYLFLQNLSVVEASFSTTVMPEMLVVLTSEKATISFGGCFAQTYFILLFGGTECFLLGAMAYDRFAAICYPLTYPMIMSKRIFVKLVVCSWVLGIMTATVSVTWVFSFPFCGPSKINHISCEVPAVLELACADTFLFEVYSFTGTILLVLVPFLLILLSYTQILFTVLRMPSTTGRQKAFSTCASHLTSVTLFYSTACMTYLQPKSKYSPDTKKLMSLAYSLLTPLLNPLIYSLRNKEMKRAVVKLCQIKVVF
How it was run: as §1

[6] = target: T6, UniProt Q8VG01
T6 sequence (whole entry): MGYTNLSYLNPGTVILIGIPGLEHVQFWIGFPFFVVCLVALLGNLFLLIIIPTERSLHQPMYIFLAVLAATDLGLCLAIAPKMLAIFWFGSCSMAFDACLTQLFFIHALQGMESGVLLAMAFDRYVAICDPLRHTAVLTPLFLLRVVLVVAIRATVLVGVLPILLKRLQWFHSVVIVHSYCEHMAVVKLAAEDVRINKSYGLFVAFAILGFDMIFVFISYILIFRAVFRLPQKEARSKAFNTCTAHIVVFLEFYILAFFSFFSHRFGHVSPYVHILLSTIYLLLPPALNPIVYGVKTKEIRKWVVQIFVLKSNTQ
How it was run: as §1

[7] = target: T7, UniProt Q8VG22
T7 sequence (whole entry): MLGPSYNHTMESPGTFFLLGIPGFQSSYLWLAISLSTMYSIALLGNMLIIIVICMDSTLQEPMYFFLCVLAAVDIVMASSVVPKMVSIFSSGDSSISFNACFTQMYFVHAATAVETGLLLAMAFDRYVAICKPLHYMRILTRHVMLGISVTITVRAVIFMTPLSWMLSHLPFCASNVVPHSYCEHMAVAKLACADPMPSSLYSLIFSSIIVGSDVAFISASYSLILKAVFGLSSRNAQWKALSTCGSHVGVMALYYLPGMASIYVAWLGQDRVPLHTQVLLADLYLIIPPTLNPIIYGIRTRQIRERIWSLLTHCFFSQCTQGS
How it was run: as §1

[8] = target: T8, UniProt Q8VG27
T8 sequence (whole entry): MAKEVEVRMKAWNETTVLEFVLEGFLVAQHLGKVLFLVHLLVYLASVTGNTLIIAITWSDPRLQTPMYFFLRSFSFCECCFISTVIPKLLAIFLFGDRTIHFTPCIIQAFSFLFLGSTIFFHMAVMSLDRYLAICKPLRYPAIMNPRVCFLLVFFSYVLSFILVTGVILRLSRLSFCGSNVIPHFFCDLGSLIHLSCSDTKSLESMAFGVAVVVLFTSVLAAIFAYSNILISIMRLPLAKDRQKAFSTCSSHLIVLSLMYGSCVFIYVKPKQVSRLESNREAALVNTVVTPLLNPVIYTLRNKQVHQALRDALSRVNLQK
How it was run: as §1

[9] = target: T9, UniProt Q8VG49
T9 sequence (whole entry): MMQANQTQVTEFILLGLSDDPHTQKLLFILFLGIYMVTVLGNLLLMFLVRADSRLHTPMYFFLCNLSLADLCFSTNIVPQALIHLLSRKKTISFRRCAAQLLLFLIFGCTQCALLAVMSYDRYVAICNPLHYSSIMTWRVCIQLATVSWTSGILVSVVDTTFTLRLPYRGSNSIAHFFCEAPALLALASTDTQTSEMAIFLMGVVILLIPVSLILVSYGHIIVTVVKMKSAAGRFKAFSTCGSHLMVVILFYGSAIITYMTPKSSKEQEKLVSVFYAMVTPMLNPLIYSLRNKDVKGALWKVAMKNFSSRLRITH
How it was run: as §1

[10] = target: T10, UniProt Q8VG53
T10 sequence (whole entry): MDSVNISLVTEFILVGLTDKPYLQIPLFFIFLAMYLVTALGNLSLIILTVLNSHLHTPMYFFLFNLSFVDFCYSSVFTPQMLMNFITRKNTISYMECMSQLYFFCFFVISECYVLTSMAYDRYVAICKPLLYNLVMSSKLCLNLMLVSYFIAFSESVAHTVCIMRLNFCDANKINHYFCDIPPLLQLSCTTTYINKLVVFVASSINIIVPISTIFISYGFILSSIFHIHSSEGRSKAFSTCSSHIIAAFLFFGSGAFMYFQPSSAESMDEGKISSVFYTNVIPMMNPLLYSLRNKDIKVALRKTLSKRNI
How it was run: as §1

[11] = target: T11, UniProt Q8VG64
T11 sequence (whole entry): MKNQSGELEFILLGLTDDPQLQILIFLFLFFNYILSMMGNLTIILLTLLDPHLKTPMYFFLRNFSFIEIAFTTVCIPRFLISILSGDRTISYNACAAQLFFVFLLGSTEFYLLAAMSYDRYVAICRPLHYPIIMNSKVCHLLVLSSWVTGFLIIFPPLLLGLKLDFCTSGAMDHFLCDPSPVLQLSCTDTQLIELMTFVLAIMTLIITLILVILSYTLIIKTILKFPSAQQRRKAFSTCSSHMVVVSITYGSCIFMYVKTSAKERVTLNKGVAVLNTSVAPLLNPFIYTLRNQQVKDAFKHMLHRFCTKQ
How it was run: as §1

[12] = target: T12, UniProt Q8VG77
T12 sequence (whole entry): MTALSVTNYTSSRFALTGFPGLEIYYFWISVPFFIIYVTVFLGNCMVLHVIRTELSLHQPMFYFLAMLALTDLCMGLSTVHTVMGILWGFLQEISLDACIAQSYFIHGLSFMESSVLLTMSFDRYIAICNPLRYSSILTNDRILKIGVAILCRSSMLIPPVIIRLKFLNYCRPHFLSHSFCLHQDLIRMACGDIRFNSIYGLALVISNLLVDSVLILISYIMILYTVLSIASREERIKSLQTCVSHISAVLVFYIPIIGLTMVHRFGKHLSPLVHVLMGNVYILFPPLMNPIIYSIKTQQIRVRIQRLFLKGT
How it was run: as §1

[13] = target: T13, UniProt Q8VG96
T13 sequence (whole entry): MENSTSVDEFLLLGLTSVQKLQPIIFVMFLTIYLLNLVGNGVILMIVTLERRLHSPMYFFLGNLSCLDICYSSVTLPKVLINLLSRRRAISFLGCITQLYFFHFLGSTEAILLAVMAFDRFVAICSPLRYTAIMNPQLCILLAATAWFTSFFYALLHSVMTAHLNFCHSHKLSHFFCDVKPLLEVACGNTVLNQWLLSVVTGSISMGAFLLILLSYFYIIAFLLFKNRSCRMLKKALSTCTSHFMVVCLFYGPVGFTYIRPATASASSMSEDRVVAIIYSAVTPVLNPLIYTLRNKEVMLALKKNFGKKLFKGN
How it was run: as §1

[14] = target: T14, UniProt Q8VGB9
T14 sequence (whole entry): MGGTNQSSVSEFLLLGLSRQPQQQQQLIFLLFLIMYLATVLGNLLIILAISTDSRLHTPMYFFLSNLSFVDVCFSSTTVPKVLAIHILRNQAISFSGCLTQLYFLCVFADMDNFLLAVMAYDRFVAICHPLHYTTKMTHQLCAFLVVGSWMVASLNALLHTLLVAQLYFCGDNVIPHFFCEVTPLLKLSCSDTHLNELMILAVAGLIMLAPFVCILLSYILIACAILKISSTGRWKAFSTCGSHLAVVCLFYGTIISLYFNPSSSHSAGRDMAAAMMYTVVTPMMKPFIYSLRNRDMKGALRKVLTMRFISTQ
How it was run: as §1

[15] = target: T15, UniProt Q8VGC6
T15 sequence (whole entry): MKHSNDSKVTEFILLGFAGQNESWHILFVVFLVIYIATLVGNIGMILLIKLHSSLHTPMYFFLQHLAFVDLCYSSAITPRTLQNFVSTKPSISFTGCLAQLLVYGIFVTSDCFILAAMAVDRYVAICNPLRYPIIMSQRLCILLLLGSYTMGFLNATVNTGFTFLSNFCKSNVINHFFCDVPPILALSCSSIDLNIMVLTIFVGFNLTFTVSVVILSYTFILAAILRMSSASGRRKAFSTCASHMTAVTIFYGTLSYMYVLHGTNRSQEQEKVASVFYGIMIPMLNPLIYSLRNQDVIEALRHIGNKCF
How it was run: as §1

[16] = target: T16, UniProt Q8VGD7
T16 sequence (whole entry): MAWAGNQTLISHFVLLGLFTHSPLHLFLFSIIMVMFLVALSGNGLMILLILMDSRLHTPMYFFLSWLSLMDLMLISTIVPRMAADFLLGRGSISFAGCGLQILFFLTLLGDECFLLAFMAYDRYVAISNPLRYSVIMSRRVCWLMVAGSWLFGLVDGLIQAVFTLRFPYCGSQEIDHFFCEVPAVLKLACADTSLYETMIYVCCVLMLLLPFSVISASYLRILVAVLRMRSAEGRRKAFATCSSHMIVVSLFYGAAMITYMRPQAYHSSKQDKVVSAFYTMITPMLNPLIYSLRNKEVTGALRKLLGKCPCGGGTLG
How it was run: as §1

[17] = target: T17, UniProt Q8VGH1
T17 sequence (whole entry): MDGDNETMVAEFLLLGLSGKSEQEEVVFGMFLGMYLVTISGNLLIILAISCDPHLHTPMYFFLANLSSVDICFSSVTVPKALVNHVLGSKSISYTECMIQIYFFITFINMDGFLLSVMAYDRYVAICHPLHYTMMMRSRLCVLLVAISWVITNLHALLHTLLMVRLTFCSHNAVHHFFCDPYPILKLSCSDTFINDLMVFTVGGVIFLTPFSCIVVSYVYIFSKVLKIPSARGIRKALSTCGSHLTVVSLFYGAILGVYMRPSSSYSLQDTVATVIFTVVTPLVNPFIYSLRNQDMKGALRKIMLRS
How it was run: as §1

[18] = target: T18, UniProt Q8VGJ1
T18 sequence (whole entry): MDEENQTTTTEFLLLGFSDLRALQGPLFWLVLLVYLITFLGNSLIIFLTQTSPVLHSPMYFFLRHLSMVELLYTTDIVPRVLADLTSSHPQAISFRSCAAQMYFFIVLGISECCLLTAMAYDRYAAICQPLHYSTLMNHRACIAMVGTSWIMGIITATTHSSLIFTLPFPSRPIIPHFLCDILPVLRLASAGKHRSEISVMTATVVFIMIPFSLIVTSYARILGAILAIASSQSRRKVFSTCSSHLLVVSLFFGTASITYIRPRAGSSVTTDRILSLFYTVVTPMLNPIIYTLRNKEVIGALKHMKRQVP
How it was run: as §1

[19] = target: T19, UniProt Q8VGJ3
T19 sequence (whole entry): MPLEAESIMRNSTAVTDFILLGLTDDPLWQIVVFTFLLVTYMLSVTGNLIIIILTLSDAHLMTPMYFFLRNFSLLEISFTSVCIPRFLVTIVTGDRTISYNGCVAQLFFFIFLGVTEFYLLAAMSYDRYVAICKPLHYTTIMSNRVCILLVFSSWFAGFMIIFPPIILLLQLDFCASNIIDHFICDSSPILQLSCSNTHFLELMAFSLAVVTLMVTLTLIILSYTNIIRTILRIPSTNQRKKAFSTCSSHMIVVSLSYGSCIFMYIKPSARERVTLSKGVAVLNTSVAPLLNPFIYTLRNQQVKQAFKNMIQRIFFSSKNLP
How it was run: as §1

Measured: odorant receptor agonist call

O=c1cc(O)c2ccccc2o1
active: [7]
inactive: all other assays above
